Data as given in ChEMBL document CHEMBL1157180 (Bioorg Med Chem, 2008).
Calls of active or inactive are those of the source. No cut-off for these calls is given here.

Columns and labels:
[1] = molecular target: T1, Muscarinic acetylcholine receptor M1 (Rattus norvegicus, UniProt P08482); experiment: Displacement of [3H]Quinuclidinyl benzilate from muscarinic M1 receptor in Wistar rat cortex synaptosomal membrane
T1 sequence (P08482 whole entry): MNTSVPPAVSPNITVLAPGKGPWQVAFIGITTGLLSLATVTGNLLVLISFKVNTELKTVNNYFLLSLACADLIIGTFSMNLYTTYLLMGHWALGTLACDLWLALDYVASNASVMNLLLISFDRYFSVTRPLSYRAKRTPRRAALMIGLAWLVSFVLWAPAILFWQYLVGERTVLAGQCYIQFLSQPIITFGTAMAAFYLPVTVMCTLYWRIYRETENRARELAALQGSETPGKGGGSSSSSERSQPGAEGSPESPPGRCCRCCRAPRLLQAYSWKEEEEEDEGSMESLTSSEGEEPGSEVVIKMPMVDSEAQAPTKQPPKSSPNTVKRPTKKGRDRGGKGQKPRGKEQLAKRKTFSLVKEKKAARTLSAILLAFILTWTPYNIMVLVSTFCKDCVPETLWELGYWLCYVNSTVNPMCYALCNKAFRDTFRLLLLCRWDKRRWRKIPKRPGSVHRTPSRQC

Rattus norvegicus [2] = species: Rattus norvegicus; experiment: Antiamnesic activity in Wistar rat assessed as reversal of scopolamine-induced memory loss by passive avoidance test; assay type: functional, organism-based
Rattus norvegicus [3] = experiment: Acute toxicity in orally dosed Wistar rat after 1 week; assay type: organism-based; conditions: in vivo, po, 168 h
How it was run: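 Rats, 8 per group, fasted 16 h, then given the compounds orally at various doses. Animals observed for 1 week after dosing, with deaths recorded daily.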

Rattus norvegicus [4] = species: Rattus norvegicus; experiment: Reversal of scopolamine-induced memory and learning impairment in Wistar rat assessed as transfer latency for 90 seconds by plus maze test; assay type: functional, organism-based
How it was run: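 Elevated plus maze in male Wistar rats, 30 min after treatment, given scopolamine alone or test agent plus scopolamine; controls got 0.9% saline. Each rat is placed at the end of an open arm facing away from the centre. Transfer latency (TL) is the time to enter an enclosed arm. Day 1 has 90 s exploration (TL1, learning) and day 2 is a retest of the same rats (TL2, memory).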

Rattus norvegicus [5] = species: Rattus norvegicus; experiment: Reversal of scopolamine-induced spartial working memory loss in Wistar rat assessed by Y maze task; assay type: functional; design: concentration or dose not given beside the values
How it was run: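 Male Wistar rats (200–250 g, n = 8) receive test agent with scopolamine and explore the Y-maze 30 min later. Arm entries, including returns, are recorded visually. An alternation is successive entries into all three arms on overlapping triplets. % alternation = actual alternations/(total entries − 2) × 100, compared against the scopolamine-only group.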

SMILES | IC50 [1] [µM] | Ki [1] [µM] | Activity (Rattus norvegicus [2]) | Activity (Rattus norvegicus [3]) | Activity (Rattus norvegicus [4]) | Activity (Rattus norvegicus [5]) [%]
CN1CCC=C(C2CN(S(=O)(=O)c3cccc([N+](=O)[O-])c3)CCO2)C1 (stereo unspecified) | 201 | 62 | Active | Non-toxic | – | –
CN1CCC=C(C2CN(S(=O)(=O)c3ccc(C(C)(C)C)cc3)CCO2)C1 (stereo unspecified) | 19 | 4 | Active | Non-toxic | Active | 61
CN1CCC=C(C2CN(S(=O)(=O)c3cc(Cl)ccc3Cl)CCO2)C1 (stereo unspecified) | 115 | 35 | Active | Non-toxic | – | 59
CN1CCC=C(C2CN(S(=O)(=O)c3ccccc3[N+](=O)[O-])CCO2)C1 (stereo unspecified) | 314 | 96 | Active | Non-toxic | – | –
CN1CCC=C(C2CN(S(=O)(=O)c3ccc([N+](=O)[O-])cc3)CCO2)C1 (stereo unspecified) | 208 | 64 | Active | Non-toxic | – | –
CN1CCC=C(C2CN(S(=O)(=O)c3ccc(Cl)cc3)CCO2)C1 (stereo unspecified) | 0.92 | 0.26 | Active | Non-toxic | Active | 64
Cc1ccc(S(=O)(=O)N2CCOC(C3=CCCN(C)C3)C2)cc1 (stereo unspecified) | 61 | 14 | Active | Non-toxic | Active | 62
CN1CCC=C(C2CN(S(=O)(=O)c3ccccc3)CCO2)C1 (stereo unspecified) | 90 | 27 | Active | Non-toxic | Active | 60
